Calls of active or inactive are those of the source. The rule behind the calls is not given here.
Columns and labels:
[1] = biological target: Eukaryotic translation initiation factor 2-alpha kinase 1 (Homo sapiens) (UniProt Q9BQI3); assay: Activation of HRI in human CRL2813 cells assessed as increase in eIF2alpha phosphorylation at 5 uM after 2 hrs by Western blot analysis; assay type: cell-based
Summary of the method: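 Adherent CRL-2813 melanoma cells exposed to 5 μM for 2 h. Lysates immunoblotted with anti-phosphoserine-51 eIF2α and anti-total eIF2α antibodies after BCA normalization and SDS-PAGE. Gels representative of three independent experiments.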

[2] = biological target: Eukaryotic translation initiation factor 2-alpha kinase 1 (Homo sapiens) (UniProt Q9BQI3); assay: Activation of HRI in human CRL2813 cells assessed as increase in CHOP protein expression at 5 uM after 8 hrs by Western blot analysis; assay type: cell-based
Summary of the method: (§1)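 CRL-2813 cells at 70% confluence in serum-containing, antibiotic-free medium; treated at 5 μM for 8 h. Lysed in M-PER on ice for 30 min, equal protein by BCA, SDS-PAGE and immunoblot for CHOP, cyclin D1 and β-actin. Blots representative of three independent experiments.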

[3] = biological target: Eukaryotic translation initiation factor 2-alpha kinase 1 (Mus musculus) (UniProt Q9Z2R9); assay: Activation of HRI in mouse KLN cells transfected with 5'UTR of ATF-4 mRNA fused firefly luciferase mRNA and 5'UTR lacking uORF fused renila luciferase mRNA assessed as increase in eIF2alpha phosphorylation by measuring ratio of firefly luciferase to renila luciferase after 16 hrs; assay type: cell-based
Chain of Eukaryotic translation initiation factor 2-alpha kinase 1 (Mus musculus) (Q9Z2R9 whole entry, the tested form may be a part): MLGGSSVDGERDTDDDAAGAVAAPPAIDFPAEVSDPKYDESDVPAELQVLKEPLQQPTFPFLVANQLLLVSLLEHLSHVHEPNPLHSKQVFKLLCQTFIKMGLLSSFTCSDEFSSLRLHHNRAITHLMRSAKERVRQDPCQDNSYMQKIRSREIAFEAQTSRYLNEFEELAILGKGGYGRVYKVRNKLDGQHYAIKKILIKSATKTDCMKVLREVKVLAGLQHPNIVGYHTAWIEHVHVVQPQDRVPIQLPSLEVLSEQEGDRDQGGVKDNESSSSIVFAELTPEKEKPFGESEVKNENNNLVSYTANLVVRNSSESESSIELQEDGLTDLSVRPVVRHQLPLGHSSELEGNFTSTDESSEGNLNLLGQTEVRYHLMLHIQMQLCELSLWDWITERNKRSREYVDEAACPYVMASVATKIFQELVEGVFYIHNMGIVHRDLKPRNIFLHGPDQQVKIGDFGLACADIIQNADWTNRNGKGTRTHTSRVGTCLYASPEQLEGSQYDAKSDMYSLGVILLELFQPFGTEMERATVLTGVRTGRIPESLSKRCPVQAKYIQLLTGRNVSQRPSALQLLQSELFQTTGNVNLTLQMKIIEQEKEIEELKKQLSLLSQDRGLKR

[4] = Effect on beta actin protein expression in human CRL2813 cells at 5 uM after 8 hrs by Western blot analysis; assay type: ADME, cell-based; settings: crl2813, 8 h; summary of the method: as §1
[5] = biological target: Eukaryotic translation initiation factor 2-alpha kinase 1 (Mus musculus) (UniProt Q9Z2R9); assay: Activation of HRI in mouse KLN cells transfected with 5'UTR of ATF-4 mRNA fused firefly luciferase mRNA and 5'UTR lacking uORF fused renila luciferase mRNA assessed as increase in eIF2alpha phosphorylation by measuring ratio of firefly luciferase to renila luciferase at 1.25 uM after 16 hrs; assay type: cell-based
[6] = biological target: Eukaryotic translation initiation factor 2-alpha kinase 1 (Homo sapiens) (UniProt Q9BQI3); assay: Activation of HRI in human CRL2813cells assessed as decrease in cyclin D1 protein expression at 5 uM after 8 hrs by Western blot analysis; summary of the method: as §1
[7] = Antiproliferative activity against human CRL2813 cells after 5 days by sulforhodamine B assay; assay type: functional, cell-based; settings: CRL2813, 120 h
Summary of the method: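 CRL-2813 melanoma cells grown 5 days with 0.5–20 μM compound, then fixed in cold 10% TCA and stained with sulforhodamine B. Bound dye measured. Growth % = 100×(T−T0)/(C−T0), with T0 at time zero. IC50 is the concentration giving 50% growth inhibition.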

[8] = biological target: Eukaryotic translation initiation factor 2-alpha kinase 1 (Mus musculus) (UniProt Q9Z2R9); assay: Activation of HRI in mouse KLN cells transfected with 5'UTR of ATF-4 mRNA fused firefly luciferase mRNA and 5'UTR lacking uORF fused renila luciferase mRNA assessed as increase in eIF2alpha phosphorylation by measuring ratio of firefly luciferase to renila luciferase at 5 uM after 16 hrs; assay type: cell-based
[9] = biological target: Eukaryotic translation initiation factor 2-alpha kinase 1 (Homo sapiens) (UniProt Q9BQI3); assay: Activation of HRI in human CRL2813 cells assessed as induction of CHOP mRNA level at 5 uM by real-time PCR relative to 18S RNA; assay type: cell-based
Summary of the method: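 Fold induction of CHOP mRNA in cells treated at 5 μM, normalized to 18S RNA and expressed relative to DMSO (set to 1). Triplicate samples, three independent experiments, mean ± SEM.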

[10] = Tmax in NU008 nude mouse xenografted with human CRL2813 cells at 40 mg/kg, ip by LC-MS analysis; assay type: ADME, organism-based; settings: in vivo
Summary of the method: (§2)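 Single i.p. dose of 40 mg/kg. Blood sampled before and at 0.5, 1, 2, 4, 6, 24, 48 and 72 h, mixed with 0.1% EDTA. Whole-blood levels quantified by LC-MS/MS (C18 column at 45 °C) against a standard curve. At least three mice per time point, mean ± SEM.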

[11] = Apparent half life in NU008 nude mouse xenografted with human CRL2813 cells at 40 mg/kg, ip by LC-MS analysis; assay type: ADME, organism-based; settings: in vivo, read-out: t1/2(app) (converted); summary of the method: as §2
[12] = tested on: Mus musculus; assay: Toxicity in NU008 nude mouse xenografted with human CRL2813 cells assessed as body weight change at 150 mg/kg, ip qd administered for 4 days followed by 4 days off and 3 days on for total 28 days; assay type: organism-based; settings: in vivo
Summary of the method: (§3)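 Male nude mice injected s.c. with CRL-2813 cells; once tumors reached 100–150 mm3, randomized into groups of nine. Given i.p. q.d. at 150 or 37.5 mg/kg (4 days on, 4 off, 3 on; 28 days total) in NMP/Cremophor EL/water at 1 μl/g. Vehicle controls received the mixture alone. Body weight measured twice weekly; tumors by caliper weekly. Mean ± SEM.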

[13] = tested on: Mus musculus; assay: Cardiotoxicity in NU008 nude mouse xenografted with human CRL2813 cells at 150 mg/kg, ip qd administered for 4 days followed by 4 days off and 3 days on for total 28 days; assay type: toxicity, organism-based; settings: in vivo
Summary of the method: (§4)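 Xenograft-bearing nude mice dosed i.p. on the 28-day intermittent schedule (150 or 37.5 mg/kg in NMP/Cremophor EL/water). Euthanized at the end of treatment; organs harvested, fixed and examined histopathologically.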

[14] = tested on: Mus musculus; assay: Induction of eIF2alpha phosphorylation in tumor of NU008 nude mouse xenografted with human CRL2813 cells at 37.5 to 150 mg/kg, ip qd administered for 3 days by Western blot analysis; assay type: functional, organism-based
Summary of the method: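 Mice bearing ~200 mm3 CRL-2813 xenografts injected on three consecutive days with vehicle or the same doses used in the efficacy study. Tumors excised, lysed and immunoblotted for phosphorylated and total eIF2α.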

[15] = Antitumor activity against human CRL2813 cells xenografted in NU008 nude mouse assessed as tumor growth inhibition at 37.5 mg/kg, ip qd administered for 4 days followed by 4 days off and 3 days on for total 28 days relative to control; assay type: functional; settings: read-out: TGI; summary of the method: as §3
[16] = Antitumor activity against human CRL2813 cells xenografted in NU008 nude mouse assessed as tumor growth inhibition at 150 mg/kg, ip qd administered for 4 days followed by 4 days off and 3 days on for total 28 days relative to control; assay type: functional; settings: read-out: TGI; summary of the method: as §3
[17] = tested on: Mus musculus; assay: Hepatotoxicity in NU008 nude mouse xenografted with human CRL2813 cells at 150 mg/kg, ip qd administered for 4 days followed by 4 days off and 3 days on for total 28 days; assay type: toxicity, organism-based; settings: in vivo; summary of the method: as §4
[18] = tested on: Mus musculus; assay: Toxicity in NU008 nude mouse xenografted with human CRL2813 cells assessed as histopathologic change in spleen at 150 mg/kg, ip qd administered for 4 days followed by 4 days off and 3 days on for total 28 days; assay type: organism-based; settings: in vivo; summary of the method: as §4
[19] = tested on: Mus musculus; assay: Toxicity in NU008 nude mouse xenografted with human CRL2813 cells assessed as body weight change at 37.5 mg/kg, ip qd administered for 4 days followed by 4 days off and 3 days on for total 28 days; assay type: organism-based; settings: in vivo; summary of the method: as §3
[20] = tested on: Mus musculus; assay: Neurotoxicity in NU008 nude mouse xenografted with human CRL2813 cells at 150 mg/kg, ip qd administered for 4 days followed by 4 days off and 3 days on for total 28 days; assay type: toxicity, organism-based; settings: in vivo; summary of the method: as §4
[21] = tested on: Mus musculus; assay: Nephrotoxicity in NU008 nude mouse xenografted with human CRL2813 cells at 150 mg/kg, ip qd administered for 4 days followed by 4 days off and 3 days on for total 28 days; assay type: toxicity, organism-based; settings: in vivo; summary of the method: as §4
[22] = tested on: Mus musculus; assay: Toxicity in NU008 nude mouse xenografted with human CRL2813 cells assessed as histopathologic change in bone marrow at 150 mg/kg, ip qd administered for 4 days followed by 4 days off and 3 days on for total 28 days; assay type: organism-based; settings: in vivo; summary of the method: as §4
[23] = tested on: CRL2813; assay: Antitumor activity against human CRL2813 cells xenografted in ip dosed NU008 nude mouse assessed as tumor growth inhibition administered qd for 4 days followed by 4 days off and 3 days on for total 28 days; assay type: functional, organism-based; summary of the method: as §3

Chain of Eukaryotic translation initiation factor 2-alpha kinase 1 (Homo sapiens) (Q9BQI3 whole entry): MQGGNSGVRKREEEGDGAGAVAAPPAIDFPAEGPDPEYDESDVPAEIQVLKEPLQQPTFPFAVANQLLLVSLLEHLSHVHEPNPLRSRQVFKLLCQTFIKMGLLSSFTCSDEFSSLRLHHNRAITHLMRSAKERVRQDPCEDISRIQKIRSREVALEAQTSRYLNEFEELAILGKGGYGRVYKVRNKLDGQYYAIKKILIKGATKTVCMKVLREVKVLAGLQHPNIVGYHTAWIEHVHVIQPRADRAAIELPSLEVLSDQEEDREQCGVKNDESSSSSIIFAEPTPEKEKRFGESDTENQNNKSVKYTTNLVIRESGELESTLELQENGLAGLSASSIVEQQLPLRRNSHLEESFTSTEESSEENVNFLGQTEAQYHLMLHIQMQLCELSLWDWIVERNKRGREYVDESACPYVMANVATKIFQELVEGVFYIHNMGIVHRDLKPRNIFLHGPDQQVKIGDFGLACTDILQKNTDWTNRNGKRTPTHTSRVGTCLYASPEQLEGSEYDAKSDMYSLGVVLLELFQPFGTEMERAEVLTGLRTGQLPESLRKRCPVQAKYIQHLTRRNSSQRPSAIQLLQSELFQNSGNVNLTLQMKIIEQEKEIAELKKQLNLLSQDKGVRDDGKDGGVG

Activity [1] | Activity [2] | Activity [3] | Ratio [5] | Activity [6] | Ratio [8] | fold change (FC) [9] | SMILES | Activity [4] | IC50 [7] [nM] | also measured
Active | Active | Dose-dependent effect | 5.54 | Active | 7.75 | 6.21 | N#Cc1ccc(NC(=O)N[C@H]2CC[C@H](Oc3ccc(C(F)(F)F)cc3)CC2)cc1C#N | Non-Toxic | 2010 | –
Active | Active | Dose-dependent effect | 3.38 | Active | 11.6 | 12.8 | N#Cc1ccc(NC(=O)N[C@H]2CC[C@H](Oc3ccc(C(F)(F)F)cc3)CC2)cc1 | Non-Toxic | 490 | –
Active | Active | Dose-dependent effect | 3.23 | Active | 10.2 | 4.72 | O=C(Nc1cccc(C(F)(F)F)c1)N[C@H]1CC[C@H](Oc2ccc(C(F)(F)F)cc2)CC1 | Non-Toxic | 540 | –
Active | Active | Dose-dependent effect | 5.65 | Active | 13.2 | 9.87 | N#Cc1cc(NC(=O)N[C@H]2CC[C@H](Oc3ccc(C(F)(F)F)cc3)CC2)cc(C(F)(F)F)c1 | Non-Toxic | 250 | Tmax [10]: 6 to 24 h; half-life [11]: 2400 min; Activity [12]: < 10%; Activity [13]: Non-Toxic; Activity [14]: Active; inhibition in vivo at 37.5 mg/kg [15]: 50%; inhibition in vivo at 150 mg/kg [16]: 90%; Activity [17]: Non-Toxic; Activity [18]: Non-Toxic; Activity [19]: < 10%; Activity [20]: Non-Toxic; Activity [21]: Non-Toxic; Activity [22]: Non-Toxic; TGI [23]: Dose-dependent effect
Active | Active | Dose-dependent effect | 8.58 | Active | 30.7 | 14.5 | O=C(Nc1cc(C(F)(F)F)cc(C(F)(F)F)c1)N[C@H]1CC[C@H](Oc2ccc(C(F)(F)F)cc2)CC1 | Non-Toxic | 450 | –
Active | Active | Dose-dependent effect | 5.2 | Active | 13.6 | 11.9 | O=C(Nc1cccc(OC(F)(F)F)c1)N[C@H]1CC[C@H](Oc2ccc(C(F)(F)F)cc2)CC1 | Non-Toxic | 920 | –

From ChEMBL document CHEMBL4011623, “Development of 1-((1,4-trans)-4-Aryloxycyclohexyl)-3-arylurea Activators of Heme-Regulated Inhibitor as Selective Activators of the Eukaryotic Initiation Factor 2 Alpha (eIF2α) Phosphorylation Arm of the Integrated Endoplasmic Reticulum Stress Response” (J Med Chem, 2017)
